Laboratory results published in ChEMBL document CHEMBL1140198, “Studies on novel 4beta-[(4-substituted)-1,2,3-triazol-1-yl] podophyllotoxins as potential anticancer agents” (Eur J Med Chem, 2008).

Columns and labels:
Assay type in all cases: functional, cell-based
SF-295 = assay: Cytotoxicity against human SF295 cells by sulforhodamine B assay
Outline: (§1)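 Log-phase cells seeded at 10⁴ cells/well and allowed to attach for 24 h at 37 °C, 5% CO₂. Then exposed to test samples over a 1:10 serial dilution series for 48 h under the same conditions, four replicate wells per condition. Fixed with 50% chilled TCA for 1 h at 4 °C, stained with sulforhodamine B, and the bound dye dissolved in Tris buffer.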

PC-3 = assay: Cytotoxicity against human PC-3 cells by sulforhodamine B assay; outline: as §1
DU-145 = assay: Cytotoxicity against human DU145 cells by sulforhodamine B assay; outline: as §1
[1] = Cytotoxicity against human 502713 cells by sulforhodamine B assay; outline: as §1
HEp-2 = assay: Cytotoxicity against human HEP2 cells by sulforhodamine B assay; outline: as §1
HCT-15 = assay: Cytotoxicity against human HCT-15 cells by sulforhodamine B assay; outline: as §1
A549 = assay: Cytotoxicity against human A549 cells by sulforhodamine B assay; outline: as §1

| SMILES | IC50 (SF-295) [nM] | IC50 (PC-3) [nM] | IC50 (DU-145) [nM] | IC50 [1] [nM] | IC50 (HEp-2) [nM] | IC50 (HCT-15) [nM] | IC50 (A549) [µM] |
| --- | --- | --- | --- | --- | --- | --- | --- |
| COc1cc([C@@H]2c3cc4c(cc3[C@@H](n3cc(CNc5cccc(Cl)c5)nn3)[C@H]3COC(=O)[C@H]23)OCO4)cc(OC)c1OC | 840 | 1180 | 930 | 710 | 1370 | 340 | 4.99 |
| COc1cc([C@@H]2c3cc4c(cc3[C@@H](n3cc(CNc5ccccc5C)nn3)[C@H]3COC(=O)[C@H]23)OCO4)cc(OC)c1O | 960 | 1530 | 1190 | 620 | 1500 | 140 | 5.17 |
| COc1cc([C@@H]2c3cc4c(cc3[C@@H](n3cc(CNc5ccccc5)nn3)[C@H]3COC(=O)[C@H]23)OCO4)cc(OC)c1O | 700 | 1030 | 1090 | 680 | 2960 | 400 | 7.46 |
| COc1cc([C@@H]2c3cc4c(cc3[C@@H](n3cc(CNc5cccc([N+](=O)[O-])c5)nn3)[C@H]3COC(=O)[C@H]23)OCO4)cc(OC)c1OC | 680 | 740 | 650 | 560 | 3650 | 40 | 5.78 |
| COc1cc([C@@H]2c3cc4c(cc3[C@@H](n3cc(CNc5ccccc5)nn3)[C@H]3COC(=O)[C@H]23)OCO4)cc(OC)c1OC | 780 | 880 | 1120 | 610 | 4640 | 140 | 6.1 |
| COc1cc([C@@H]2c3cc4c(cc3[C@@H](n3cc(CNc5ccccc5C)nn3)[C@H]3COC(=O)[C@H]23)OCO4)cc(OC)c1OC | 1940 | 1090 | 1060 | 780 | 9140 | 360 | 7.88 |
| COc1cc([C@@H]2c3cc4c(cc3[C@@H](n3cc(CNc5cccc([N+](=O)[O-])c5)nn3)[C@H]3COC(=O)[C@H]23)OCO4)cc(OC)c1O | 4200 | 6630 | 4370 | 1190 | 4100 | 1550 | 7.43 |
| COc1cc([C@@H]2c3cc4c(cc3[C@@H](n3cc(CNc5cccc(Cl)c5)nn3)[C@H]3COC(=O)[C@H]23)OCO4)cc(OC)c1O | 3110 | 1370 | 4160 | 980 | 1220 | 4220 | 8.63 |
| COc1cc([C@@H]2c3cc4c(cc3[C@@H](n3cc(CNc5ccccc5Cl)nn3)[C@H]3COC(=O)[C@H]23)OCO4)cc(OC)c1OC | 1000 | 3450 | 3570 | 1880 | 1260 | 1430 | 9.24 |
| COc1cc([C@@H]2c3cc4c(cc3[C@@H](O[C@@H]3O[C@@H]5CO[C@@H](C)O[C@H]5[C@H](O)[C@H]3O)[C@H]3COC(=O)[C@H]23)OCO4)cc(OC)c1O [ETOPOSIDE] | 13300 | 17400 | 3850 | 2420 | 2150 | 1480 | 5.62 |
| COc1cc([C@@H]2c3cc4c(cc3[C@H](O)[C@H]3COC(=O)[C@H]23)OCO4)cc(OC)c1OC [PODOFILOX] | 5690 | 18900 | 2970 | 3880 | 1420 | 1000 | 7.63 |
